{
  "source": "ChEMBL document CHEMBL6071149",
  "about": "“Synthesis and photo-induced anticancer activity of new 2-phenylethenyl-1H-benzo[e]indole dyes” (Eur J Med Chem, 2024)",
  "tested_on": "G-361",
  "assay": "Induction of apoptosis in human G361 cells assessed as increase in cleaved BAX level upto 4 uM pretreated for 4 hrs followed by light irradiation of 10 J/cm2 at 414 nm measured after 20 hrs by Western blot analysis",
  "assay_type": "functional, cell-based",
  "details": "time 24.0 hrs",
  "method_in_brief": "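Compound exposure 4 h, then 414 nm irradiation, then 20 h further incubation. Lysates made in RIPA buffer, separated by SDS-PAGE and blotted to nitrocellulose. Primary antibodies in TBS with 4 % BSA and 0.1 % Tween 20, incubated overnight. Peroxidase secondary antibody with chemiluminescent detection. GAPDH served as loading control.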",
  "note": "Activity calls are given as the source filed them. The rule behind the calls is not given here.",
  "data": [
    {"smiles": "COc1ccc(/C=C/C2=Nc3ccc4ccccc4c3C2(C)C)cc1[N+](=O)[O-]", "values": [
      {"measurement": "Activity", "result": "Active"}
    ]}
  ]
}
